According to article PMC12394810 (RSC Advances, 2025):

Assays:
Format in all cases: cell-based
[1] = system: Bacillus subtilis MTCC 121; experiment: Agar well diffusion, antibacterial; conditions: 1 mg/mL, 18 hrs
In short: (§1)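 Agar well diffusion per CLSI (2012). Bacteria grown on Mueller–Hinton agar and kept in Mueller–Hinton broth at 37 °C for 24 h. Inoculum spread evenly over the agar, 6–8 mm wells punched, and each well loaded with 20–100 μL test compound. Plates incubated at 37 °C and zones of inhibition measured in mm.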

[2] = system: HEK-293 (human embryonic kidney cell line); experiment: MTT cytotoxicity assay, HEK-293; conditions: HEK293, 48 h, read-out: IC50 HEK-293
[3] = system: HepG2 (Human hematoma cell line); experiment: MTT cytotoxicity assay, HEPG2; conditions: HepG2, 48 h, read-out: IC50 HEPG2
In short: (§2)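 ATCC cells grown in DMEM with 10% FBS, 2 mM L-glutamine and 100 μg/mL penicillin–streptomycin at 37 °C, 5% CO2. Medium refreshed, 10 μL of 12 mM MTT stock added, then 4 h in the dark at 37 °C. Formazan dissolved in DMSO and read at 570 nm against media-only blanks. Three independent experiments; IC50 by linear regression.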

[4] = system: DU145 (human prostate cell line); experiment: MTT cytotoxicity assay, DU145; conditions: DU-145, 48 h, read-out: IC50 DU145
In short: as §2

[5] = system: Escherichia coli MTCC 730; experiment: Agar well diffusion, antibacterial; conditions: 1 mg/mL, 18 hrs
In short: as §1

[6] = system: Staphylococcus aureus MTCC 96; experiment: Agar well diffusion, antibacterial; conditions: 1 mg/mL, 18 hrs
In short: as §1

[7] = system: Candida albicans MTCC 227; experiment: Agar well diffusion, antifungal; conditions: Candida albicans, MTCC227, 18 h, read-out: Zone of inhibition Candida albicans
In short: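 Fungal strains kept like the bacteria (Mueller–Hinton media) but at 30 °C. Agar well diffusion per CLSI (2012): inoculum spread over the agar, 6–8 mm wells punched, and 20–100 μL test compound added per well. Plates incubated at 30 °C and zone of inhibition diameter read in mm.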

[8] = system: Klebsiella pneumoniae MTCC 109; experiment: Agar well diffusion, antibacterial; conditions: 1 mg/mL, 18 hrs
In short: as §1

[9] = system: SKBR-3 (human breast cancer cell line); experiment: MTT cytotoxicity assay, SKBR-3; conditions: SK-BR-3, 48 h, read-out: IC50 SKBR-3
In short: as §2

For `O=C/C=C/c1ccccc1` [Compound 1, (E)-3-phenylprop-2-enal, reference compound], the “Zone of inhibition Bacillus subtilis” value [1] was 7–8 mm, the IC50 [2] was 20.6 ± 1 µM and the IC50 [3] was 21.8 ± 1 µM. The IC50 [4] was 22.4 ± 1.6 µM, the “Zone of inhibition Escherichia coli” value [5] was 7–8 mm and the “Zone of inhibition Staphylococcus aureus” value [6] was 7–8 mm. The zone of inhibition at 1000 µg/mL [7] was 11 mm, the “Zone of inhibition Klebsiella pneumoniae” value [8] was 7–8 mm and the IC50 [9] was 13.9 ± 1.6 µM.

With `O=C(/C=C/C=C/c1ccccc1)c1ccccc1OCc1ccccc1Br` [Compound 5h, (2E,4E)-1-(2-((2-Bromobenzyl)oxy)phenyl)-5-phenylpenta-2,4-dien-1-one] the IC50 [2] was 23.4 ± 4.7 µM, the IC50 [3] was 45 ± 3.3 µM and the IC50 [4] was 28.6 ± 2.2 µM. The IC50 [9] was 244 ± 4.7 µM.

`O=C(/C=C/C=C/c1ccccc1)c1ccccc1O` [Compound 3, (2E,4E)-1-(2-hydroxyphenyl)-5-phenylpenta-2,4-dien-1-one] gave an IC50 [2] of 67.4 ± 9.1 µM, an IC50 [3] of 40.1 ± 2 µM and an IC50 [4] of 83.5 ± 7.3 µM. It also gave an IC50 [9] of 20.8 ± 4.1 µM.

Work on `CCCCCOc1ccccc1C(=O)/C=C/C=C/c1ccccc1` [Compound 5m, (2E,4E)-1-(2-(Pentyloxy)phenyl)-5-phenylpenta-2,4-dien-1-one] yielded an IC50 [2] of 104 ± 7.3 µM, an IC50 [3] of 33.2 ± 0.7 µM and an IC50 [4] of 126.8 ± 0.2 µM. For the same compound, the IC50 [9] was 125 ± 6 µM.

`O=C(/C=C/C=C/c1ccccc1)c1ccccc1OCc1cccc(Cl)c1` [Compound 5a, (2E,4E)-1-(2-((3-Chlorobenzyl)oxy)phenyl)-5-phenylpenta-2,4-dien-1-one] was tested, and the IC50 [2] was 30.1 ± 8.3 µM, the IC50 [3] was 40.3 ± 2.9 µM and the IC50 [4] was 45.2 ± 2.1 µM. For the same compound, the IC50 [9] was 20.8 ± 1.7 µM.

`O=C(/C=C/C=C/c1ccccc1)c1ccccc1OCc1ccccc1` [Compound 5k, (2E,4E)-1-(2-(Benzyloxy)phenyl)-5-phenylpenta-2,4-dien-1-one] gave an IC50 [2] of 109.4 ± 0.7 µM, an IC50 [3] of 46.6 ± 1.4 µM and an IC50 [4] of 55.6 ± 3.7 µM. The IC50 [9] was 80.3 ± 8.7 µM.

`O=C(/C=C/C=C/c1ccccc1)c1ccccc1OCc1ccc(Br)cc1` [Compound 5g, (2E,4E)-1-(2-((4-Bromobenzyl)oxy)phenyl)-5-phenylpenta-2,4-dien-1-one] was tested, and the IC50 [2] was 27.6 ± 4.2 µM, the IC50 [3] was 25.8 ± 1.6 µM and the IC50 [4] was 16.9 ± 2.3 µM. It also gave an IC50 [9] of 15.7 ± 2.8 µM.

Work on `O=C(/C=C/C=C/c1ccccc1)c1ccccc1OCc1ccccc1Cl` [Compound 5d, (2E,4E)-1-(2-((2-Chlorobenzyl)oxy)phenyl)-5-phenylpenta-2,4-dien-1-one] yielded an IC50 [2] of 203 ± 5.3 µM, an IC50 [3] of 41.4 ± 3.9 µM and an IC50 [4] of 46.1 ± 1.1 µM. For the same compound, the IC50 [9] was 75.9 ± 4.8 µM.
